Assay results published in ChEMBL document CHEMBL1671864, “First assessment in humans of the safety, tolerability, pharmacokinetics, and ex vivo pharmacodynamic antimalarial activity of the new artemisinin derivative artemisone” (Antimicrob Agents Chemother, 2008).

Columns and labels:
Format in all cases: ADME, organism-based
[1] = Apparent oral clearance in healthy human at 20 mg, po administered as single ascending doses as solution during 10 hrs overnight fasting state; details: in vivo
Procedure, shortened: (§1)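 Single ascending oral doses in healthy Caucasian men, given fasted (10-h overnight) with 240 ml water: 10, 20, 30 or 40 mg as oral solution, or 80 mg as IR tablets. Parent plasma levels by LC/MS-MS over 0.25–14 h. Noncompartmental analysis: kel by terminal-phase least-squares regression, AUC extrapolated to infinity, CL/F = dose/AUC, V/F = CL/F÷kel.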

[2] = Apparent oral clearance in healthy human at 80 mg, po administered as four 20 mg immediate release tablets daily for 3 days during 10 hrs overnight fasting state measured after 3 day; details: in vivo
Procedure, shortened: (§2)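 Healthy Caucasian males took 40 mg (2×20-mg IR tablets) or 80 mg (4 tablets) orally daily for 3 days after a 10-h fast. Plasma parent drug was measured by LC/MS-MS from predose to 14 h after the first and third doses. Noncompartmental analysis: AUC by log-linear trapezoid extrapolated via kel, CL/F = dose/AUC, V/F = CL/F÷kel, geometric means.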

[3] = Half life in healthy human plasma at 40 mg, po administered as single ascending doses as solution during 10 hrs overnight fasting state
Procedure, shortened: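 Healthy Caucasian male volunteers, single oral dose with 240 ml water after a 10-h overnight fast. Heparinised venous blood was drawn predose and at 0.25–14 h. Plasma was stored frozen. Parent drug and metabolites M1–M3 were measured by LC/MS-MS (MRM, deuterated internal standard). Noncompartmental analysis gave Cmax observed, t1/2 = 0.693/kel (terminal regression) and MRT = AUMC/AUC. Values are geometric means.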

[4] = Apparent volume of distribution with respect to the bioavailability in healthy human at 80 mg, po administered as single immediate release tablets during 10 hrs overnight fasting state; details: in vivo, read-out: Vc/F; procedure, shortened: as §1
[5] = Apparent volume of distribution with respect to the bioavailability in healthy human at 40 mg, po administered as two 20 mg immediate release tablets daily for 3 days during 10 hrs overnight fasting state measured after 1 day; details: in vivo, read-out: Vc/F; procedure, shortened: as §2
[6] = Apparent volume of distribution with respect to the bioavailability in healthy human at 40 mg, po administered as two 20 mg immediate release tablets daily for 3 days during 10 hrs overnight fasting state measured after 3 day; details: in vivo, read-out: Vc/F; procedure, shortened: as §2
[7] = AUC in healthy human plasma at 80 mg, po administered as four 20 mg immediate release tablets daily for 3 days during 10 hrs overnight fasting state measured after 3 day; design: time < 10 hr, dose 80 mg, route oral; procedure, shortened: as §2
Plasma = assay: Ratio of Cmax in healthy human plasma at 80 mg, po administered as four 20 mg immediate release tablets daily for 3 days during 10 hrs overnight fasting state measured after 1 day to Cmax in healthy human plasma at 80 mg, po administered as four 20 mg immediate release tablets daily for 3 days during 10 hrs overnight fasting state measured after 3 day; details: in vivo
Procedure, shortened: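 Healthy Caucasian men took tablets daily for 3 days with 240 ml water after 10-h fast. Plasma sampled 0.25–14 h after first and last doses, artemisone measured by LC/MS-MS. Accumulation ratio is Cmax or AUC0-∞ after last dose divided by that after first dose. Noncompartmental analysis, geometric means with 95% CI.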

C[C@H]1[C@H](N2CCS(=O)(=O)CC2)O[C@@H]2O[C@@]3(C)CC[C@H]4[C@H](C)CC[C@@H]1[C@@]24OO3 [ARTEMIFONE] showed a CL/F [1] of 5080 mL/min, a CL/F [2] of 3950 mL/min and a half-life [3] of 3.54 h. The Vd/F [4] was 14.5 L/kg, the Vd/F [5] was 12.8 L/kg and the Vd/F [6] was 16.1 L/kg. It also gave an AUC at 10 h [7] of 337 ng·h/mL and a Ratio (Plasma) of 84%.
